Active and inactive are the calls of the source.
What was measured:
[1] = molecular target: Serine/threonine-protein kinase PINK1, mitochondrial (Homo sapiens) (UniProt Q9BXM7); experiment: Activation of PINK1 in human HeLa cells transfected with Parkin assessed as increase in Parkin phosphorylation at serine 65 at 50 uM incubated for 1 hr by Western blot analysis; assay type: cell-based
How it was run: (§1)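 HeLa cells transfected with Parkin were exposed to 50 μM compound for 1 h, with 10 μM CCCP for 3 h as a control. Cells were then lysed and immunoblotted for pSer65 Parkin, total Parkin, OPA1 and GAPDH (loading control). Untreated transfected and untransfected cells were included. Blots are representative of three repeat experiments.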

[2] = system: HeLa; experiment: Inhibition of ubiquitin phosphorylation in CCCP stimulated human HeLa cells overexpressing Parkin assessed as reduction in CCCP-induced ubiquitin phosphorylation at serine 65 at 50 uM preincubated for 24 hrs followed by CCCP stimulation for 3 hr by Western blot analysis; assay type: cell-based; settings: time 27.0 hrs
How it was run: (§2)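 Parkin-transfected HeLa cells received 50 μM compound for 24 h. They were then either lysed directly or given 10 μM CCCP for 3 h before lysis. Lysates were immunoblotted for Ser65-phosphorylated ubiquitin, OPA1 cleavage and GAPDH. Untreated transfected and untransfected cells served as references.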

[3] = molecular target: Serine/threonine-protein kinase PINK1, mitochondrial (Mus musculus) (UniProt Q99MQ3); experiment: Activation of mouse PINK1 in mouse astrocytes assessed increase in ubiquitin serine 65 phosphorylation at 50 uM incubated for 24 hrs by ELISA analysis; assay type: cell-based; settings: Astrocyte, filed as activator
How it was run: (§3)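 Primary cortical astrocytes came from postnatal day 3 C57BL/6J pups and were used at 70–90% confluence (7–10 days in vitro). Lysates (HEPES/NP-40 lysis, pellet resuspended in RIPA) went to pS65-Ub ELISA. Signal was normalised per μg protein (BCA); mean ± SEM, n = 8.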

[4] = molecular target: Serine/threonine-protein kinase PINK1, mitochondrial (Homo sapiens) (UniProt Q9BXM7); experiment: Activation of human PINK1 in human HeLa cells overexpressing Parkin assessed as phosphorylation of ubiquitin at serine 65 at 50 uM and measured after 24 hr by Western blot analysis; assay type: cell-based; how it was run: as §2
[5] = molecular target: Serine/threonine-protein kinase PINK1, mitochondrial (Mus musculus) (UniProt Q99MQ3); experiment: Activation of mouse PINK1 in mouse astrocytes assessed ubiquitin serine 65 phosphorylation at 50 uM preincubated for 24 hrs followed by valinomycin treatment for 5 hrs by ELISA; assay type: cell-based; settings: Astrocyte, time 29.0 hrs; how it was run: as §3
[6] = molecular target: T1, Serine/threonine-protein kinase Pink1, mitochondrial (Tribolium castaneum) (UniProt D6WMX4); experiment: Inhibition of recombinant Tribolium castaneum PINK1 using human Parkin as substrate assessed as substrate phosphorylation upto 100 uM
T1 sequence (whole entry): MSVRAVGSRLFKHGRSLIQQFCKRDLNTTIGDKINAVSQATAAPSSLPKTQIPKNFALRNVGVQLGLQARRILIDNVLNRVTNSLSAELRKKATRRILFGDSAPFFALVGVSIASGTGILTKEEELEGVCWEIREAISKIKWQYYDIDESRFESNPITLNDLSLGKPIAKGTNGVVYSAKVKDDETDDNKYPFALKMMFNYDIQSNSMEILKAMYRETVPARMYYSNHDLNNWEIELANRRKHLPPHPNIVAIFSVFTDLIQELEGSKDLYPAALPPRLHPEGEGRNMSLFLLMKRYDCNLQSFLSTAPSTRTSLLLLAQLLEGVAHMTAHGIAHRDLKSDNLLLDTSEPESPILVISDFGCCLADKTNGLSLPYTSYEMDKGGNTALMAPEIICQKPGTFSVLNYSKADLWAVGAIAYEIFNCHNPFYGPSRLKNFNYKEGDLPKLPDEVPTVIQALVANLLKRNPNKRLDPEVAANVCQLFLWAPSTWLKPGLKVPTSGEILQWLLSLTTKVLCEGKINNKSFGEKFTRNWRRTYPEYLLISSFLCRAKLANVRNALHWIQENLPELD

[7] = system: HeLa; experiment: Induction of mitophagy in human HeLa cells transfected with YFP-Parkin assessed as effect on Parkin localization at 50 uM incubated for 24 hrs by Hoechst 33258 staining based immunofluorescence analysis; assay type: functional, cell-based
How it was run: (§4)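 YFP-Parkin-transfected HeLa cells were left untreated or exposed to 50 μM compound alone for 24 h. Cells were PFA-fixed, Triton-permeabilised and immunostained for pSer65-Ub and TOM20 with Hoechst. Confocal imaging assessed mitochondrial fragmentation, YFP-Parkin localisation and ubiquitin phosphorylation.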

[8] = system: MEF; experiment: Induction of mitophagy in PINK1 knockout mouse immortalized MEF cells overexpressing HA-tagged Parkin assessed as increase in mitophagy at 5 uM incubated for 16 hrs by flow cytometry analysis; assay type: functional, cell-based
How it was run: (§5)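 Immortalised MEFs from PINK1 WT or KO mito-QC littermate embryos, overexpressing HA-Parkin, were treated for 16 h. Cells were trypsinised, fixed in 3.7% formaldehyde/200 mM HEPES pH 7.0 and analysed by flow cytometry (≥2 × 10^4 cells). Living cells were gated on scatter, and the untreated-condition gate was applied to all conditions. Percent cells undergoing mitophagy was taken from the GFP/mCherry ratio; n = 3, two-way ANOVA with Sidak test.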

[9] = system: HeLa; experiment: Inhibition of niclosamide-induced ubiquitin phosphorylation at serine 65 residue in human HeLa cells transfected with YFP-Parkin at 50 uM preincubated for 24 hrs followed by niclosamide stimulation and measured after 1 hr hr by Hoechst 33258 staining based immunofluorescence analysis; assay type: cell-based; settings: time 25.0 hrs
How it was run: (§6)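 YFP-Parkin HeLa cells were pretreated with 50 μM compound for 24 h, then given 10 μM CCCP or niclosamide for 1 h. Cells were fixed in chilled 4% PFA, permeabilised with 0.1% Triton, blocked in BSA, then immunostained overnight at 4 °C for pSer65-Ub and TOM20 with Hoechst. YFP-Parkin was imaged by confocal microscopy (40× oil). pUb mitochondrial localisation was quantified from images.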

[10] = system: HeLa; experiment: (§7) Induction of mitochondrial membrane depolarization in human HeLa cells transfected with YFP-Parkin assessed as prevention of niclosamide induced mitochondrial membrane potential loss at 50 uM preincubated for 24 hrs followed by niclosamide stimulation and measured after 1 hr by Hoechst 33258 staining based immunofluorescence analysis; assay type: functional, cell-based; settings: time 25.0 hrs
How it was run: (§8)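 Mitochondrial membrane potential was read in YFP-Parkin HeLa cells pretreated with 50 μM compound for 24 h, then given 10 μM niclosamide or CCCP for 1 h. Medium was replaced with 5 nM TMRM plus Hoechst for 30 min at 37 °C in the dark. After a PBS wash, live cells were imaged by confocal microscopy at 37 °C, 5% CO2.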

[11] = system: HeLa; experiment: as §7, with “CCCP” for “niclosamide”; assay type: functional, cell-based; settings: time 25.0 hrs; how it was run: as §8
[12] = system: MEF; experiment: Induction of mitophagy in wild-type PINK1 harboring mouse immortalized MEF cells overexpressing HA-tagged Parkin assessed as increase in mitophagy at 5 uM incubated for 16 hrs by flow cytometry analysis; assay type: functional, cell-based; how it was run: as §5
[13] = system: HeLa; experiment: Inhibition of niclosamide-induced ubiquitin phosphorylation at serine 65 residue in human HeLa cells transfected with YFP-Parkin at 50 uM preincubated for 24 hrs followed by niclosamide stimulation and measured after 1 hr hr by Western blot analysis; assay type: cell-based; settings: time 25.0 hrs
How it was run: (§9)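 YFP-Parkin-transfected HeLa cells were pretreated with 50 μM compound (24 h per legend, 23 h per methods), then given 10 μM CCCP or niclosamide for 1 h. Lysis used AP buffer (Tris pH 7.5, IGEPAL, protease/phosphatase inhibitors). Blots were on PVDF, milk-blocked, primary antibody overnight at 4 °C, HRP detection; probed for pUb, LC3B-I/-II and α-tubulin.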

[14] = system: HeLa; experiment: Induction of mitochondrial membrane depolarization in human HeLa cells overexpressing Parkin assessed as inhibition of niclosamide-induced OPA1 cleavage at 50 uM preincubated for 24 hrs followed by niclosamide stimulation and measured after 3 hrs by Western blot analysis; assay type: functional, cell-based; settings: time 27.0 hrs
[15] = system: HeLa; experiment: Inhibition of CCCP-induced ubiquitin phosphorylation at serine 65 residue in human HeLa cells transfected with YFP-Parkin at 50 uM preincubated for 24 hrs followed by CCCP stimulation and measured after 1 hr hr by Hoechst 33258 staining based immunofluorescence analysis; assay type: cell-based; settings: time 25.0 hrs; how it was run: as §6
[16] = system: HeLa; experiment: Induction of mitophagy in human HeLa cells transfected with YFP-Parkin assessed as effect on mitochondrial fragmentation at 50 uM incubated for 24 hrs by Hoechst 33258 staining based immunofluorescence analysis; assay type: functional, cell-based; how it was run: as §4
[17] = molecular target: T1, Serine/threonine-protein kinase Pink1, mitochondrial (Tribolium castaneum); experiment: Inhibition of recombinant Tribolium castaneum PINK1 using human ubiquitin as substrate assessed as substrate phosphorylation upto 100 uM
[18] = system: HeLa; experiment: Inhibition of CCCP-induced ubiquitin phosphorylation at serine 65 residue in human HeLa cells transfected with YFP-Parkin at 50 uM preincubated for 24 hrs followed by CCCP stimulation and measured after 1 hr hr by Western blot analysis; assay type: cell-based; settings: time 25.0 hrs; how it was run: as §9
[19] = system: HeLa; experiment: Induction of mitophagy in YFP-Parkin-transfected human HeLa cells assessed as effect on ubiquitin phosphorylation at 50 uM incubated for 24 hrs by Hoechst 33258 staining based immunofluorescence analysis; assay type: functional, cell-based; how it was run: as §4
[20] = system: HeLa; experiment: Induction of mitochondrial membrane depolarization in human HeLa cells overexpressing Parkin assessed as inhibition of CCCP-induced OPA1 cleavage at 50 uM preincubated for 24 hrs followed by CCCP stimulation and measured after 3 hrs by Western blot analysis; assay type: functional, cell-based; settings: time 27.0 hrs; how it was run: as §2
[21] = system: MEF; experiment: Induction of mitophagy in wild-type PINK1 harboring mouse immortalized MEF cells overexpressing HA-tagged Parkin assessed as increase in mitophagy at 20 uM incubated for 16 hrs by flow cytometry analysis; assay type: functional, cell-based
How it was run: (§10)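 Immortalized MEFs from littermate PINK1 WT or KO mito-QC embryos (mCherry-GFP-FIS1 reporter), overexpressing HA-Parkin; 2.5 × 10^5 cells seeded day before, treated 16 h. Trypsinized, fixed in 3.7% formaldehyde/200 mM HEPES pH 7.0, ≥2 × 10^4 cells acquired by flow cytometry; live cells gated, percent mitophagy from GFP/mCherry ratio using untreated-cell gate; n = 3; two-way ANOVA with Sidak test.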

[22] = system: HeLa; experiment: Induction of mitochondrial membrane depolarization in human HeLa cells overexpressing Parkin assessed as OPA1 cleavage at 10 uM and measured after 3 hrs by Western blot analysis; assay type: functional, cell-based
How it was run: (§11)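 Parkin-transfected HeLa (DMEM, 10% FBS, 37 °C, 5% CO2) treated 3 h with 10 μM agent (CCCP control arm), with or without 24 h pre-treatment at 50 μM. Lysed in Tris pH 7.5 buffer with phosphatase/protease inhibitors, protein by Bradford, boiled in SDS buffer, immunoblotted for pUb Ser65, OPA1 (cleavage as depolarization read-out) and GAPDH loading control.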

[23] = system: MEF; experiment: Induction of mitophagy in PINK1 knockout mouse immortalized MEF cells overexpressing HA-tagged Parkin assessed as increase in mitophagy at 20 uM incubated for 16 hrs by flow cytometry analysis; assay type: functional, cell-based; how it was run: as §10
[24] = molecular target: Serine/threonine-protein kinase PINK1, mitochondrial (Homo sapiens) (UniProt Q9BXM7); experiment: Activation of human PINK1 in human HeLa cells overexpressing Parkin assessed as phosphorylation of ubiquitin at serine 65 at 10 uM and measured after 3 hr by Western blot analysis; assay type: cell-based; settings: filed as activator; how it was run: as §11
[25] = molecular target: Serine/threonine-protein kinase PINK1, mitochondrial (Homo sapiens) (UniProt Q9BXM7); experiment: Activation of PINK1 in human HeLa cells transfected with Parkin assessed as prevention of OPA1 cleavage at 50 uM incubated for 1 hr by Western blot analysis; assay type: cell-based; how it was run: as §1
[26] = system: HeLa; experiment: Induction of mitophagy in human HeLa cells transfected with YFP-Parkin assessed as parkin localization in mitochondria at 50 uM preincubated for 24 hrs followed by CCCP stimulation and measured after 1 hr hr by Hoechst 33258 staining based immunofluorescence analysis; assay type: functional, cell-based; how it was run: as §6

Chain of Serine/threonine-protein kinase PINK1, mitochondrial (Mus musculus) (Q99MQ3 whole entry): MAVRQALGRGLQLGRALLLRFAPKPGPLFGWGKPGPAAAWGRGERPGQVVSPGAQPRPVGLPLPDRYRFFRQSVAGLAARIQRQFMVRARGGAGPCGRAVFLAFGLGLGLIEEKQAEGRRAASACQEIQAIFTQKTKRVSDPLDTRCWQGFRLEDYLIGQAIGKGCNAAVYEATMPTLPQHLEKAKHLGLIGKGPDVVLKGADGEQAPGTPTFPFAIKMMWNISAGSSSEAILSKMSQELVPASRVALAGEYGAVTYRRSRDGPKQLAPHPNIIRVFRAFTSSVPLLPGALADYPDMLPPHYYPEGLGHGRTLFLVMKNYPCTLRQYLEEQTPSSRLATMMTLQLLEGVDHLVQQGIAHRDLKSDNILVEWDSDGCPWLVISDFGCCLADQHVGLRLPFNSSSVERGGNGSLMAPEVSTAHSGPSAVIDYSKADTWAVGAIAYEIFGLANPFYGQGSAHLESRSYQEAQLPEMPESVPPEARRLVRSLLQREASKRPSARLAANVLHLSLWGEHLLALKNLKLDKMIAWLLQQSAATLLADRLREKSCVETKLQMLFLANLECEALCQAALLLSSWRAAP
Chain of Serine/threonine-protein kinase PINK1, mitochondrial (Homo sapiens) (Q9BXM7 whole entry): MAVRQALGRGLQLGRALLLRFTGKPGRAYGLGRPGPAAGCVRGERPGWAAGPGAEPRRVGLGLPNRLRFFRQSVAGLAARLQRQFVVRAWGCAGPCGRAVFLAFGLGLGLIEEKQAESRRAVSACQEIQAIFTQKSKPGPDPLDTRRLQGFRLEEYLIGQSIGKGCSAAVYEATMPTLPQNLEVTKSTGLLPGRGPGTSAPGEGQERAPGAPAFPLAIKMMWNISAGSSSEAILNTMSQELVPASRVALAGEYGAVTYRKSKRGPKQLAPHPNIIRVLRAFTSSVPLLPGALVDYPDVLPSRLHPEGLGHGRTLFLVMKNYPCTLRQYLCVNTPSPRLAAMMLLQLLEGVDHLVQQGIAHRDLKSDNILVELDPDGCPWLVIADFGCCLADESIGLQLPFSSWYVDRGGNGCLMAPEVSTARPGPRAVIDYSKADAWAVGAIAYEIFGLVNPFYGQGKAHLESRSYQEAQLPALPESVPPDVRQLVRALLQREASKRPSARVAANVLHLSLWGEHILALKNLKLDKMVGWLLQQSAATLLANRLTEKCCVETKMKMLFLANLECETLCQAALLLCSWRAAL

c1nc(NC2CCCC2)c2nc[nH]c2n1
inactive: Activity [1]

c1ccc(CNc2ncnc3[nH]cnc23)cc1
inactive: Activity [1]

CNc1ncnc2[nH]cnc12
inactive: Activity [1]

c1coc(CNc2ncnc3[nH]cnc23)c1
active: Activity [3]
inactive: inhibition [2] | Activity [4] | Activity [5]

OC[C@H]1O[C@@H](n2cnc3c(NCc4ccco4)ncnc32)[C@H](O)[C@@H]1O
active: inhibition [2] | inhibition [9] | Activity [12] | inhibition [13] | inhibition [15] | inhibition [18]
inactive: inhibition [6] | Activity [7] | Activity [8] | Activity [10] | Activity [11] | inhibition [14] | Activity [16] | inhibition [17] | Activity [19] | Activity [4] | inhibition [20]

O=P(O)(O)OP(=O)(O)OP(=O)(O)OC[C@H]1O[C@@H](n2cnc3c(NCc4ccco4)ncnc32)[C@H](O)[C@@H]1O
inactive: inhibition [2] | Activity [4]

N#CC(C#N)=NNc1cccc(Cl)c1
inactive: Activity [23]
active: Activity [21] | Activity [22] | Activity [24]

OC[C@H]1O[C@@H](n2cnc3c(NC4CCCC4)ncnc32)[C@H](O)[C@@H]1O
inactive: Activity [25]
active: Activity ([1]; filed as activator)

OC[C@H]1O[C@@H](n2cnc3c(NCc4ccccc4)ncnc32)[C@H](O)[C@@H]1O
active: Activity [26] | Activity [12] | inhibition [15] | Activity [3] | Activity ([1]; filed as activator)
inactive: inhibition [6] | Activity [25] | Activity [7] | Activity [8] | Activity [16] | inhibition [17] | Activity [19] | Activity [5]

Source: ChEMBL document CHEMBL5352504, “PINK1-Dependent Mitophagy Inhibits Elevated Ubiquitin Phosphorylation Caused by Mitochondrial Damage” (J Med Chem, 2023)
